Measured values: PMC2222990 (The Journal of General Physiology, 1999)
Values belong to the molecule of their own block, whether it stands above or below them.

Columns and labels:
rod CNG channel = conditions: ref Fodor et al., 1997a; cited from earlier work
[1] = target: T1, bovine rod photoreceptor CNG channel α subunit (Bos taurus, UniProt Q00194); experiment: Inside-out patch clamp of rod CNG channels expressed in Xenopus oocytes; type: biochemical; conditions: for effect on cGMP sensitivity (K 1/2 for cGMP): 10 μM genistein, 10 μM lavendustin A, 25 μM erbstatin
T1 sequence (Q00194 1-690): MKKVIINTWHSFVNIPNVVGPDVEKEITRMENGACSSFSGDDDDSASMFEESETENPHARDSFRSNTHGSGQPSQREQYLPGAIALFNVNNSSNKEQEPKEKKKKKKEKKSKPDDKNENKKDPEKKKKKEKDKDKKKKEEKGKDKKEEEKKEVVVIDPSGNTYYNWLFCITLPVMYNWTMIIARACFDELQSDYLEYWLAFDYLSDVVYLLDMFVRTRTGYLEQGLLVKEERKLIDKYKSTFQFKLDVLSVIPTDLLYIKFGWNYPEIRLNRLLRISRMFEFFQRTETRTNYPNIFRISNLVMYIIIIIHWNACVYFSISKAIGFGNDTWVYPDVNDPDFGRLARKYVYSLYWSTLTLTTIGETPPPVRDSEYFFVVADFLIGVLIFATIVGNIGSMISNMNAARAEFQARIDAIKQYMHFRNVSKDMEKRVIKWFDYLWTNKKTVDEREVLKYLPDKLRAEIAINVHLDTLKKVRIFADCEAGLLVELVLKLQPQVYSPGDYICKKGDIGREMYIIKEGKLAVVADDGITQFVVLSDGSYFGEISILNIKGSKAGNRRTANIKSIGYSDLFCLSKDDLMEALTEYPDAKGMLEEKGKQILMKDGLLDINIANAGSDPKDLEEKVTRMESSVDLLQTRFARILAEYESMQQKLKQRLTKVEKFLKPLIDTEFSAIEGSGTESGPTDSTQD
Procedure, shortened: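 Inside-out patches from Xenopus oocytes 2–7 d after injection (vitelline membrane removed), 21–24°C, held at −75 mV. Pipette/bath solution: 115 mM NaCl, 5 mM EGTA, 1 mM EDTA, 10 mM HEPES, pH 7.5. Test compound preapplied 1 min to closed channels (±100 μM erbstatin) at 1 or 10 min after excision, or applied at steady state; then 2 mM cGMP. Currents normalized to Imax; Ki, Hill coefficient and cGMP K1/2 (4–5 cGMP levels) fitted to Hill equation; mean ± SEM.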

[2] = target: T2, rat olfactory CNG channels (Rattus norvegicus, UniProt Q00195); type: biochemical; conditions: n = 10 patches
T2 sequence (Q00195 1-664): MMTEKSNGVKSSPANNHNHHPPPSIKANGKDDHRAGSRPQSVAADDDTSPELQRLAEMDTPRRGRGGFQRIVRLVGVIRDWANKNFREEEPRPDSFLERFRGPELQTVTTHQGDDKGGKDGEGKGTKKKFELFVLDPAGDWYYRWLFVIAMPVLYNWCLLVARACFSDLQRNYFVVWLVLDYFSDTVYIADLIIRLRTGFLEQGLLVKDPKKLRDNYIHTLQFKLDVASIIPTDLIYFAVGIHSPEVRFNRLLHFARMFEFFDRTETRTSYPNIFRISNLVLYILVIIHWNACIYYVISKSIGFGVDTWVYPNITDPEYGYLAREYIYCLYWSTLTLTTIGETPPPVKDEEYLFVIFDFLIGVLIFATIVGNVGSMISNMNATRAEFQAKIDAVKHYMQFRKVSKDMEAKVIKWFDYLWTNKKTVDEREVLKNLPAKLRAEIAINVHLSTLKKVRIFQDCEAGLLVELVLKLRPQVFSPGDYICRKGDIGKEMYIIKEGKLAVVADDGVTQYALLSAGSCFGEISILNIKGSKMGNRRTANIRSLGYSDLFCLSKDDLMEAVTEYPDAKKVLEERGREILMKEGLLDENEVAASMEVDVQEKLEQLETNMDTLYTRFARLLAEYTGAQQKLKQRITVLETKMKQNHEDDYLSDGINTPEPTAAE

[3] = test system: native CNG channels from salamander rod outer segments; experiment: Inside-out patches with native CNG channels from rod outer segments; type: biochemical, tiger salamanders (Ambystoma tigrinum); conditions: 100 μM genistein
[4] = 100 μM genistein, preexposure 1 min, 2 mM cGMP

SMILES: CCCCNc1ccc(C(=O)OCCN(C)C)cc1 [tetracaine]
- time of block (rod CNG channel): < 100 ms

SMILES: O=CN/C=C/c1cc(O)ccc1O [erbstatin]
- effect on cGMP sensitivity (K 1/2 for cGMP) ([1]; in the presence of ATP): increase in cGMP sensitivity

SMILES: O=C(O)c1cc(N(Cc2ccccc2O)Cc2cc(O)ccc2O)ccc1O [lavendustin A]
- effect on cGMP sensitivity (K 1/2 for cGMP) ([1]; in the presence of ATP): increase in cGMP sensitivity

Second part, led by results:

- effect on rat olfactory CNG channels [2]: no effect
- effect on rod CNG channels (maximal current) ([1]; saturating cGMP): no effect
SMILES: O=c1c(-c2ccc(O)cc2)coc2cc(O)ccc12 [daidzein]

- effect on rat olfactory CNG channels [2]: no effect
- time course of inhibition [1]: > 30 s
- residual current, % of maximal CNG current ([1]; 100 μM genistein with 100 μM erbstatin present): 20%
- residual current (fraction of total current with normal rapid activation) [1, 4]: 4.5%
- steady state current elicited by cGMP [1, 4]: 40 % of control
- residual current, % of maximal CNG current ([1]; 100 μM genistein, without erbstatin): < 5%
- voltage dependence of inhibition ([1]; 100 μM genistein, saturating cGMP): voltage-independent
- time constant of slow current activation by cGMP ([1]; 100 μM genistein, single exponential fit): 10.6 s
- Ki ([1]; K i for genistein inhibition of CNG current activation by cGMP, in the presence of 1 mM ATP): 10.6 ± 1.3 µM
- Ki ([1]; apparent affinity of genistein for the rod channel, closed to activated channels): 5 to 80 µM
- K i values at 1 versus 10 min after patch excision ([1]; closed channels, residual current): do not differ
- extent of inhibition of steady state (fully activated) CNG current ([1]; high genistein concentrations (e.g., 1 mM)): incomplete
- Hill coefficient for genistein inhibition ([1]; in the absence of ATP): 1.9 ± 0.2
- effect on cGMP sensitivity (K 1/2 for cGMP) ([1]; in the absence of ATP): no effect
- Hill coefficient for genistein inhibition ([1]; in the presence of ATP): 2.0 ± 0.2
- effect on cGMP sensitivity (K 1/2 for cGMP) ([1]; in the presence of ATP): increase in cGMP sensitivity
- inhibition at 100 µM ([1]; read-out: inhibition of closed channels, 100 μM genistein, without erbstatin): > 95%
- extent of inhibition of closed channels ([1]; saturating genistein (>100 μM)): complete inhibition
- time constant of inhibition of closed CNG channels ([1]; single exponential fit, data not shown): 8.9 s
- time required to recover from genistein inhibition ([1]; unpublished observations): > 60 s
SMILES: O=c1c(-c2ccc(O)cc2)coc2cc(O)cc(O)c12 [genistein]
- effect on cGMP-activated current of native channels [3]: reduced the magnitude of the cGMP-activated current and slowed the activation kinetics
